Calls of active or inactive are those of the source.
Legend:
[1] = molecular target: T1, Adrenergic receptor alpha-2 (Rattus norvegicus, UniProt P22086+P19328+P22909); experiment: Displacement of [3H]clonidine from alpha2 adrenergic receptor in rat cerebral cortex by liquid scintillation counting; assay type: tissue-based
T1 sequence (P22086 whole entry): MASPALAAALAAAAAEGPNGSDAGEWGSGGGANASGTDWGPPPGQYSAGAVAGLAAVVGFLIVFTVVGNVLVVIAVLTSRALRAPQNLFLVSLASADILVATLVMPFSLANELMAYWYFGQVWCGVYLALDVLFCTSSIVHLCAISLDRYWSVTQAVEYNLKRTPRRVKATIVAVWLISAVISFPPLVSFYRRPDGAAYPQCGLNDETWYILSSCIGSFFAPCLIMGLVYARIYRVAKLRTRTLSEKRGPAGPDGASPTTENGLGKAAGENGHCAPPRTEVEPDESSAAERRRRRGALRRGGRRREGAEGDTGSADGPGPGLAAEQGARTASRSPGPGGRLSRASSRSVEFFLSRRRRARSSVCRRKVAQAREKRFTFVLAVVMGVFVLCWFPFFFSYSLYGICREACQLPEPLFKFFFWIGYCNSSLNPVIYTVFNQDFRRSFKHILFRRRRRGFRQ
T1 sequence (P19328 whole entry): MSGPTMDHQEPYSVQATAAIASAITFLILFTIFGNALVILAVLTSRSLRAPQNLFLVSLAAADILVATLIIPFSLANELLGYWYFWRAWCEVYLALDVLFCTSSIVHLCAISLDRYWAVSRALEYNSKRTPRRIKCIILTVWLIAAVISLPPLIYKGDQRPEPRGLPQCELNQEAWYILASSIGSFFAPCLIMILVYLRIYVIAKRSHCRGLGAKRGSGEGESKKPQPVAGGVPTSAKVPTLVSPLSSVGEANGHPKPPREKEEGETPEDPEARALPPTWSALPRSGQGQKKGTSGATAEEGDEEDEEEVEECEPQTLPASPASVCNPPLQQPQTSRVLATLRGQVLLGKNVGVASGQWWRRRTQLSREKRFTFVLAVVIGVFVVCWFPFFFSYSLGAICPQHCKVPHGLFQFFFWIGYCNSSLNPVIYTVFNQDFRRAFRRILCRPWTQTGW
T1 sequence (P22909 whole entry): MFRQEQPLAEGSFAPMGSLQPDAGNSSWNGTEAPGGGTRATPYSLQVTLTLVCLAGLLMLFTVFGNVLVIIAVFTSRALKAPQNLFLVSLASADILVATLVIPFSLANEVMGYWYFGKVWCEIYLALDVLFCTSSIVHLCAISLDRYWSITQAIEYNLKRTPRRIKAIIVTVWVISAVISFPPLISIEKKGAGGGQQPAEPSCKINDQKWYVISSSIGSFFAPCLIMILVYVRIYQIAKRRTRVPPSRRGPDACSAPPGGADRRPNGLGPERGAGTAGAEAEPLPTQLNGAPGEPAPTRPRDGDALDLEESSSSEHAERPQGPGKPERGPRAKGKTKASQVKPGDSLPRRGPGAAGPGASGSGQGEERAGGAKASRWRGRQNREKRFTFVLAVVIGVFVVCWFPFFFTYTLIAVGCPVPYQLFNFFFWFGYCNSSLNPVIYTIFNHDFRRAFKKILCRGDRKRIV
In short: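 Rat cerebral cortex membranes were prepared in ice-cold 50 mM Tris–HCl pH 7.6 (20 000 × g, 20 min, 0–4 °C, washed twice). They were incubated with [3H]clonidine 2 nM and seven to eight compound concentrations (10^-11–10^-4 M), with excess unlabelled clonidine defining nonspecific binding. Samples were glass-fiber filtered and counted by liquid scintillation, in duplicate. Ki was calculated by Cheng–Prusoff.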

Rattus norvegicus [2] = species: Rattus norvegicus; experiment: Hypotensive activity in Wistar rat assessed as reduction in epinephrine-induced systolic blood pressure response; assay type: functional, organism-based; details: Artery
In short: (§1)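 In anaesthetized rats, pressor responses were evoked by i.v. epinephrine, norepinephrine or methoxamine. Blood pressure was recorded through a heparin-saline-filled cannula in the carotid artery.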

Rattus norvegicus [3] = species: Rattus norvegicus; experiment: Hypotensive activity in Wistar rat assessed as reduction in norepinephrine-induced systolic blood pressure response; assay type: functional, organism-based; details: Artery; in short: as §1
Rattus norvegicus [4] = species: Rattus norvegicus; experiment: Hypotensive activity in Wistar rat assessed as reduction in methoxamine-induced systolic blood pressure response; assay type: functional, organism-based; details: Artery; in short: as §1
Rattus norvegicus [5] = experiment: Antiarrhythmic activity against adrenaline-induced arrhythmia in iv dosed rat assessed as inhibition of cardiac rhythm disturbance administered 15 mins before adrenaline challenge; assay type: functional; details: Heart
In short: (§2)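 Rats anaesthetized with thiopental 60 mg/kg ip received the compound i.v. 15 min before an i.v. adrenaline challenge. Rhythm disturbances were recorded for 15 min after adrenaline. Activity was defined as absence of premature beats and inhibition of disturbances versus controls. ED50 values, with confidence limits, were derived by Litchfield–Wilcoxon from three groups of six animals.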

Rattus norvegicus [6] = experiment: Hypotensive activity in Wistar rat assessed as reduction in epinephrine-induced blood pressure response at 5 mg/kg; assay type: functional, organism-based; set-up: dose 5 mg/kg; in short: as §1
Rattus norvegicus [7] = experiment: Hypotensive activity in Wistar rat assessed as reduction in norepinephrine-induced blood pressure response at 5 mg/kg; assay type: functional, organism-based; set-up: dose 5 mg/kg; in short: as §1
Rattus norvegicus [8] = experiment: Hypotensive activity in Wistar rat assessed as reduction in methoxamine-induced pressure response at 5 mg/kg; assay type: functional, organism-based; set-up: dose 5 mg/kg; in short: as §1
Rattus norvegicus [9] = experiment: Antiarrhythmic activity against adrenaline-induced arrhythmia in iv dosed rat assessed as reduction in mortality rate administered 15 mins before adrenaline challenge; assay type: functional, organism-based; details: Heart; in short: as §2
Rattus norvegicus [10] = experiment: Antiarrhythmic activity against adrenaline-induced arrhythmia in iv dosed rat assessed as reduction in supraventricular extrasystole administered 15 mins before adrenaline challenge; assay type: functional, organism-based; details: Heart; in short: as §2
Rattus norvegicus [11] = experiment: Antiarrhythmic activity against adrenaline-induced arrhythmia in iv dosed rat assessed as reduction in ventricular extrasystole administered 15 mins before adrenaline challenge; assay type: functional, organism-based; details: Heart; in short: as §2
Rattus norvegicus [12] = experiment: Antiarrhythmic activity against adrenaline-induced arrhythmia in iv dosed rat assessed as reduction in bigeminy administered 15 mins before adrenaline challenge; assay type: functional, organism-based; details: Heart; in short: as §2
Rattus norvegicus [13] = experiment: Antiarrhythmic activity against adrenaline-induced arrhythmia in rat assessed as reduction in reflex bradycardia at 5 mg/kg, iv administered 15 mins before adrenaline challenge; assay type: functional, organism-based; set-up: dose 5 mg/kg; details: Heart
In short: (§3)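 Rats anaesthetized with thiopental 60 mg/kg ip were dosed i.v. 15 min before an i.v. adrenaline challenge. Cardiac rhythm disturbances (bradycardia, extrasystoles, bigeminy, blocks) were recorded for 15 min after adrenaline and compared with controls.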

Rattus norvegicus [14] = experiment: Antiarrhythmic activity against adrenaline-induced arrhythmia in rat assessed as reduction in supraventricular extrasystole at 5 mg/kg, iv administered 15 mins before adrenaline challenge; assay type: functional, organism-based; set-up: dose 5 mg/kg; details: Heart; in short: as §3
Rattus norvegicus [15] = experiment: Antiarrhythmic activity against adrenaline-induced arrhythmia in rat assessed as reduction in ventricular extrasystole at 5 mg/kg, iv administered 15 mins before adrenaline challenge; assay type: functional, organism-based; set-up: dose 5 mg/kg; details: Heart; in short: as §3
Rattus norvegicus [16] = experiment: Antiarrhythmic activity against adrenaline-induced arrhythmia in rat assessed as reduction in bigeminy at 5 mg/kg, iv administered 15 mins before adrenaline challenge; assay type: functional, organism-based; set-up: dose 5 mg/kg; details: Heart; in short: as §3
Rattus norvegicus [17] = experiment: Antiarrhythmic activity against adrenaline-induced arrhythmia in rat assessed as reduction in cardiac block at 5 mg/kg, iv administered 15 mins before adrenaline challenge; assay type: functional, organism-based; set-up: dose 5 mg/kg; details: Heart; in short: as §3
Rattus norvegicus [18] = experiment: Hypotensive activity in normotensive Wistar rat assessed as systolic blood pressure at 5 mg/kg, iv after 10 mins (Rvb=138 +/- 0.9 mmHg); assay type: functional, Artery
Rattus norvegicus [19] = experiment: Hypotensive activity in normotensive Wistar rat assessed as systolic blood pressure at 5 mg/kg, iv after 20 mins (Rvb=138 +/- 0.9 mmHg); assay type: functional, Artery
Rattus norvegicus [20] = experiment: Hypotensive activity in normotensive Wistar rat assessed as diastolic blood pressure at 5 mg/kg, iv after 5 mins (Rvb=119 +/- 1.2 mmHg); assay type: functional, Artery

Row | SMILES | pKi [1] | Activity (Rattus norvegicus [2]) | Activity (Rattus norvegicus [3]) | Activity (Rattus norvegicus [4]) | ED50 (Rattus norvegicus [5]) [mg/kg] | Activity (Rattus norvegicus [6]) | Activity (Rattus norvegicus [7]) | Activity (Rattus norvegicus [8]) | Activity (Rattus norvegicus [9]) | Activity (Rattus norvegicus [10]) | Activity (Rattus norvegicus [11]) | Activity (Rattus norvegicus [12]) | Activity (Rattus norvegicus [13]) | Activity (Rattus norvegicus [14]) | Activity (Rattus norvegicus [15]) | Activity (Rattus norvegicus [16]) | Activity (Rattus norvegicus [17]) | Activity (Rattus norvegicus [18]) [mmHg] | Activity (Rattus norvegicus [19]) [mmHg] | Activity (Rattus norvegicus [20]) [mmHg]
1 | COc1ccc(N2CCN(CC(O)CN3CCC(c4ccccc4)(c4ccccc4)C3=O)CC2)cc1.Cl.Cl (stereo unspecified) | 6 | inactive | inactive | inactive | – | – | – | – | – | – | – | – | – | – | – | – | – | – | – | –
2 | Cl.Cl.O=C1N(CC(O)CN2CCN(c3ccccc3)CC2)CCC1(c1ccccc1)c1ccccc1 (stereo unspecified) | 6.64 | – | – | – | 1.9 | Active | Active | Active | Active | Active | Active | Active | – | – | – | – | – | – | – | –
3 | Cl.Cl.O=C1N(CC(O)CN2CCN(c3ccccc3C(F)(F)F)CC2)CCC1(c1ccccc1)c1ccccc1 (stereo unspecified) | 5.29 | inactive | inactive | inactive | 3.9 | – | – | – | Active | Active | Active | Active | – | – | – | – | – | 122 | 119 | 103

The next lines start with results.

Row | pKi [1] | SMILES | Activity (Rattus norvegicus [2]) | Activity (Rattus norvegicus [3]) | Activity (Rattus norvegicus [4]) | ED50 (Rattus norvegicus [5]) [mg/kg] | Activity (Rattus norvegicus [6]) | Activity (Rattus norvegicus [7]) | Activity (Rattus norvegicus [8]) | Activity (Rattus norvegicus [9]) | Activity (Rattus norvegicus [10]) | Activity (Rattus norvegicus [11]) | Activity (Rattus norvegicus [12]) | Activity (Rattus norvegicus [13]) | Activity (Rattus norvegicus [14]) | Activity (Rattus norvegicus [15]) | Activity (Rattus norvegicus [16]) | Activity (Rattus norvegicus [17]) | Activity (Rattus norvegicus [18]) [mmHg] | Activity (Rattus norvegicus [19]) [mmHg] | Activity (Rattus norvegicus [20]) [mmHg]
4 | 6.68 | COc1ccccc1N1CCN(CC(O)CN2CCC(c3ccccc3)(c3ccccc3)C2=O)CC1.Cl.Cl (stereo unspecified) | – | – | – | 2.05 | Active | Active | Active | Active | Active | Active | Active | – | – | – | – | – | – | – | –
5 | 6.38 | CCOc1ccccc1N1CCN(CC(O)CN2CCC(c3ccccc3)(c3ccccc3)C2=O)CC1.Cl.Cl (stereo unspecified) | – | – | – | 1.1 | Active | Active | Active | Active | – | – | – | Active | Active | Active | Active | Active | – | – | –
6 | 6.51 | Cc1ccccc1N1CCN(CC(O)CN2CCC(c3ccccc3)(c3ccccc3)C2=O)CC1.Cl.Cl (stereo unspecified) | – | – | – | 1.4 | Active | Active | Active | Active | – | – | – | Active | Active | Active | Active | Active | – | – | –
